Rev-erbA mod – Rev-erb alpha (human) modulation | Rev-erbα–FITC-DNA binding, fluorescence polarization, 90 min | activity, % at 10 µM | 370,000 tested, 0.79% active | AID 1259318 | P20393;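 active = activity above about 14%, limit read from the data; passing the limit was not always enough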;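 note: 0% = DMSO wells with 35 nM protein and 100% = DMSO wells with 750 nM protein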
PG9 Ab binder – binds the HIV-1 gp120 antibody PG9. TR-FRET gp120-PG9 antibody binding. inhibition, % at 6.7 µM. 360,000 tested, 0.43% active. AID 624416; in the data active = inhibition above about 8.5%
MC4R ag barr – agonists of human melanocortin 4 receptor (MC4R) beta-arrestin; 360,000 tested, 0.98% active; P32245; U2OS MC4R beta-arrestin complementation, luminescence; percent of melanotan II response, DMSO zero; activation, % at 8.9 µM;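 active = activation above a per-plate cutoff, the mean activation of sample wells on that plate plus 3 SD, cut at about 8% in these data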
Target sequence (P32245 whole entry, looked up): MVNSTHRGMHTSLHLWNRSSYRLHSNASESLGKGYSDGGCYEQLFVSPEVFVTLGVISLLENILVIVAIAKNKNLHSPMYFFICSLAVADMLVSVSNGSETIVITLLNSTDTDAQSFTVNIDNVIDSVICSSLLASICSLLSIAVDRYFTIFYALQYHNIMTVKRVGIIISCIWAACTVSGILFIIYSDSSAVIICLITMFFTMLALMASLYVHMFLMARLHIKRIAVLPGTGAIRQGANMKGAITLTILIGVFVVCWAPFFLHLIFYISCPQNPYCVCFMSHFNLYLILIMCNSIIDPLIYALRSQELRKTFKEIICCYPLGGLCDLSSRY
MC4R antag cAMP – blocks human MC4R cAMP signaling. inhibition, % at 6.5 µM. MC4R-expressing cells, MTII-stimulated cAMP, LANCE TR-FRET. 360,000 tested, 0.48% active. AID 540295. P32245;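 active = inhibition above its plate's cutoff, the mean of tested wells on that plate plus 3 SD, cut at about 29% in these data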;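 note: 0% = Melanotan II alone and 100% = Melanotan II plus saturating MCL0020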
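Material – human MC4R-expressing U2OS cells · Repeats – no replicates · Detection – TR-FRET with Eu-cAMP and labeled anti-cAMP, 671 nm · Times – compound 30 min, challenge 1 h, detection 1 h · Compound – single nominal compound dose of 6.5 µM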
NTR1 agonist – activates human neurotensin receptor 1 | 330,000 tested, 0.17% active | activation, % at 20 µM | NTR1-U2OS beta-arrestin-GFP spot imaging, agonist mode | P30989;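 active = activation at or above 40% of the spot to cytoplasm intensity ratio, with at least 20 cells analyzed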;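 note: 0% = DMSO without peptide and 100% = 100 nM NTR1 peptide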
PG9 binder conf – confirmation of small molecules binding HIV-1 gp120 antibody PG9; shares compounds with PG9 Ab binder; TR-FRET PG9 antibody binding, biochemical; inhibition, % at 6.7 µM; 1,500 tested, 90% active; in the data active = inhibition above about 9%
PGV04 Ab binding – counter-screen for PG9 binders: binding control antibody PGV04 | TR-FRET PGV04 antibody-gp120 binding, biochemical | shares compounds with PG9 Ab binder | 1,500 tested, 95% active | inhibition, % at 6.7 µM | AID 651604; in the data active = inhibition above about 9.5%
PG9 binder DR – small molecules binding HIV-1 gp120 antibody PG9; 95 tested, under 10 active; TR-FRET PG9 antibody-gp120 binding inhibition; IC50, µM; shares compounds with PG9 Ab binder; in the data active = IC50 below about 10 µM
PGV04 DR counter – binds control antibody PGV04 in PG9 counter-screen. shares compounds with PG9 Ab binder. TR-FRET binding to control antibody PGV04. IC50, µM. 95 tested, 20% active. AID 651937
PG126 DR counter – PG126 binding, dose response counter-screen; shares compounds with PG9 Ab binder; TR-FRET binding to antibody PG126, counterscreen; IC50, µM; 95 tested, 20% active; AID 651939
Active calls of the source: *; i = inactive; . = no result shown. A selection: hits, their analogues and other compounds. The true share with any hit is near 2.5%. Cut-off read from the data, not from the text of the source, unless noted: active = IC50 below about 9 µM; inactive = the rest.

SMILES	Rev-erbA mod	PG9 Ab binder	MC4R ag barr	MC4R antag cAMP	NTR1 agonist	PG9 binder conf	PGV04 Ab binding	others
S=c1[nH]c2ccccc2n2cccc12	9	23*	-1	14	2	17*	15*	PG9 binder DR=i;PGV04 DR counter=i;PG126 DR counter=i
Cc1ccc(C(=O)C2=C(O)C(=O)N(Cc3cccnc3)C2c2ccc(Br)cc2)o1 (stereo not drawn)	7	18*	-3	26	1	29*	38*
COc1ccccc1C(=O)Nc1ccc2c(C)cc(=O)oc2c1	4	17*	-2	1	-1	20*	30*
C=CCNc1nc(NCCNC(C)=O)c2sc(-c3ccccc3)cc2n1	2	-1	-3	-4	.	.	.
CCOc1ccc(N(CC(=O)Nc2c(C)n(C)n(-c3ccccc3)c2=O)S(=O)(=O)c2cccc3cccnc23)cc1	1	.	.	.	.	.	.
CCCn1c(/C=C/c2cc[n+](C)cc2)nc2ccccc21	-7	10*	1	-5	0	13*	15*
O=C(CSc1nnc(-c2cccnc2)n1Cc1ccco1)Nc1ccc(F)cc1Cl	-7	.	.	.	.	.	.
Cc1cc(NC(=O)c2cc(-c3ccccn3)nc3c(Cl)cccc23)no1	15	33*	1	-1	17	42*	62*
COc1cc(C(=O)Oc2ccccc2)ccc1OCc1c(C)noc1C	-2	11*	-1	6	0	17*	13*	PG9 binder DR=>67;PGV04 DR counter=>67;PG126 DR counter=>67
O=C(Nc1ccccc1)c1cnc(-c2ccccc2)nc1-c1ccccc1	2	16*	7	6	4	20*	28*
CC(=O)c1ccc(N2CCN(S(=O)(=O)c3ccc4c(c3)CCC(=O)N4)CC2)cc1	2	1	-2	16	.	.	.
COc1ccc(-n2c(SCC(=O)Nc3cc(C)c(NC(=O)c4ccccc4)cc3OC)nnc2-c2ccccc2F)cc1	-3	.	.	.	.	.	.
CCCCNS(=O)(=O)CC1NCCc2ccccc21 (stereo not drawn)	-4	.	.	.	.	.	.
C=CCn1c(C)c(C(=O)OCC)c2cc(O)c3ccccc3c21	-1	11*	0	-3	1	4	3	PG9 binder DR=>67;PGV04 DR counter=>67;PG126 DR counter=>67
CCc1ccccc1NC(=O)CC1S/C(=N\c2nccs2)N(CC)C1=O (stereo not drawn)	-5	15*	-2	1	-1	9.0*	12*
Cc1ccc(NC(=O)c2sc(N)nc2-c2ccccc2)cc1C	1	-2	0	2	3	.	.
CCOC(=O)Cn1cc(CN2CCS(=O)(=O)N(Cc3ccc(C)cc3)C(C(=O)OC)C2)nn1 (stereo not drawn)	-6	.	.	.	.	.	.
Cc1ccccc1NC(=O)Nc1nc(C(N)Cc2ccccc2)cs1 (stereo not drawn)	-1	-1	2	-1	.	.	.
Cc1c(Cl)c(-c2n[nH]c(=S)n2-c2ccc(F)cc2)nn1C	-1	10*	0	-2	-2	12*	11*	PG9 binder DR=>67;PGV04 DR counter=i;PG126 DR counter=i
O=c1c(Br)c(Br)cnn1-c1ccccc1	1	13*	3	24	.	18*	28*
CC1=NOC(=O)/C1=C/c1ccc(O)c(Br)c1	0	-1	-1	-5	1	.	.
COc1ccc2oc(=N)c(C(=O)Nc3ccccc3)cc2c1	-3	18*	2	2	6	6	9.2*

High-throughput results as filed in PubChem BioAssay.
